Screening results deposited in PubChem BioAssay by several laboratories.
This is one part of a sample in which hits are shown more often than they occur.
Cl transport mod: modulates chloride dependent transport by human KCC2 | AID 1456 | Q9H2X9 | B-score of Tl+ flux slope (higher = more flux/activation; lower = inhibition) at 10 µM | KCC2 cells, thallium flux FluoZin-2 fluorescence | hit rate 2.2% among 190,000;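 active = thallium flux slope and its plate-corrected score both differing from the plate sample mean at a set confidence after two filtering rounds, in either direction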;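 also: slope of fluorescence scaled to starting intensity during 10 to 20 s after thallium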
pCIP destab: compounds decreasing mouse p/CIP protein stability | Q05BA5 | decrease of EGFP signal, % at 10 µM | F442A p/CIP-EGFP cells, EGFP fluorescence, 16 h | AID 1984 | hit rate 0.01% among 290,000;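 active = EGFP signal decrease of at least 30% at 10 µM or well 3 SD below plate mean, unless failing retest; inactive = the rest, including hits failing retest or dose response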
ABCB6 inh MLPCN: human ABCB6 transporter inhibition; Q9NP58; K562-ABCB6 porphyrin accumulation, flow cytometry, 1 h; hits give low values; fluorescence ratio to DMSO, % at 10 µM; hit rate 0.19% among 360,000; AID 602162;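 active = fluorescence ratio to DMSO below 75%, the collection mean minus 3 SD; inconclusive = too few cells collected in the well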;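 also: signal is porphyrin accumulated inside mitochondria; 100% equals median channel fluorescence of DMSO control wells; lower ratio means ABCB6 inhibition with less porphyrin fluorescence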
V-ATPase pH: yeast V-ATPase proton transport regulation by pHLuorin | S. cerevisiae, pHLuorin cytosolic pH fluorescence | response, % at 10 µM | hit rate 0.37% among 350,000; in the data active = response mostly above about 7.3%, no sharp cut-off; inactive = mostly below about 5.4%; also: actives read high
Dynein transport: blocks dynein driven cargo transport along microtubules. 3617.4 mouse cells, GR-EGFP nuclear translocation imaging; test concentration mostly 20 µM; stimulated with dexamethasone, 1 µM; hits give low values. z-score, hits read low. hit rate 0.47% among 220,000. AID 1381;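 active = plate z-score of nuclear minus cytoplasmic receptor signal below a set negative limit, without overly bright fluorescence or cell loss, cut at about -3.5 in these data, passing the limit was not always enough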;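 also: z-score of nuclear minus cytoplasmic ring GR-EGFP intensity difference per well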
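Buffer or medium – tet-free medium with charcoal-stripped serum · Signal – automated 10x imaging of fixed Hoechst-stained cells · Also added – dexamethasone agonist, 1.0 µM final, for 30 min · Incubation – induction 48 h, compound 1 h, agonist 30 min · Read-out – GR-EGFP nuclear translocation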
KCC2 secondary: KCC2 (human) modulation, secondary assay. shares compounds with Cl transport mod. HEK293-KCC2, thallium flux, FluoZin2 fluorescence; hits give high values. normalised thallium flux (F/F0 slope) at 10 µM. hit rate 15% among 3,700. AID 1713;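 active = thallium flux slope above the same plate's solvent-only control mean plus 3 SD; inconclusive = the two replicate wells disagree; inactive = no significant difference from solvent-only control wells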
KCC2 bumet counter: bumetanide-insensitive thallium flux in KCC2 cells with ouabain, counter-screen; shares compounds with Cl transport mod; HEK293-KCC2 + bumetanide/ouabain, thallium flux FluoZin2; hits give high values; normalized thallium flux at 10 µM; hit rate 49% among 3,700;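 active = thallium entry rate above the same plate's blocked-transporter control wells by more than 3 SD; inconclusive = the two repeat wells disagree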;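 also: raw slope of fluorescence over initial fluorescence between 10 and 20 s after thallium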
KCC2 sec2: confirmation of human KCC2 transport modulators. AID 1715. hit rate 23% among 3,700. shares compounds with Cl transport mod. HEK293-KCC2, thallium flux FluoZin2 fluorescence; actives lie on both sides; F/F0 rise rate, 10–20 s post-thallium. normalized thallium flux at 10 µM;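 active = thallium flux slope more than 3 SD above or below the plate's solvent-only control mean, mostly below; inconclusive = the two repeat wells disagreed; inactive = no significant shift from solvent-only controls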;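 also: raw slope with 0.1% DMSO as baseline and bumetanide as block control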
HEK293 Tl flux: acts in parental HEK cells, KCC2 counter-screen. hit rate 46% among 3,700. HEK293 parental cells, thallium flux FluoZin2, ouabain; baseline-ratio fluorescence slope, 10–20 s after thallium. thallium flux rate (normalised fluorescence) at 10 µM. shares compounds with Cl transport mod;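 active = thallium flux rate significantly above the same plate's solvent-only control wells, beyond their mean plus 3 SD; inconclusive = the two replicate wells gave conflicting results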
KCC2 retest ouab: modulates human KCC2 on retest with ouabain. hit rate 48% among 3,700. HEK293-KCC2, thallium flux FluoZin2 fluorescence; bidirectional: low = inhibitor, high = activator. raw Tl+ flux slope (below DMSO = inhibition, above = activation) at 10 µM. shares compounds with Cl transport mod. AID 1717;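 active = thallium flux slope beyond 3 SD from same-plate DMSO control mean in most replicates, usually higher, sometimes lower; inconclusive = repeat tests gave conflicting results; inactive = no significant difference from controls in most replicates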;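 also: slope of initial-normalized fluorescence between seconds 10 and 20 after thallium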
HEK counter2: parental HEK flux effect, counter-screen 2; HEK293 parental, thallium flux FluoZin-2 fluorescence slope; shares compounds with Cl transport mod; AID 1718; thallium flux slope at 10 µM; hit rate 33% among 3,700;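 active = thallium flux slope above the same plate's solvent-control mean plus 3 SD in both duplicate wells; inconclusive = duplicate wells that disagreed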;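 also: run without ouabain in cells lacking the KCC2 cotransporter; slope of fluorescence scaled to its starting value between 10 and 20 s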
Active calls of the source: *.

What do the screens show for `O=C(COC(=O)c1cc([N+](=O)[O-])ccc1NCCO)c1ccccc1`?
Cl transport mod: -3.23*; pCIP destab: -28.2; ABCB6 inh MLPCN: 98.0; V-ATPase pH: 1.4; Dynein transport: 2.64; KCC2 secondary: 0.0072; KCC2 bumet counter: inconclusive; KCC2 sec2: 0.0234*; HEK293 Tl flux: 0.00753; KCC2 retest ouab: inconclusive; HEK counter2: 0.0104

Results for COc1cccc(/C=C2\C(=O)N(c3cccc(C)c3)C(=O)c3ccccc32)c1 ?
Cl transport mod: 1.09; pCIP destab: -11.6; ABCB6 inh MLPCN: 99.0; V-ATPase pH: 1.1; Dynein transport: -1.45

How did COC(=O)c1cccnc1NC(=S)NC1CCCCC1 do in these assays?
Cl transport mod: 121*; pCIP destab: -13.6; ABCB6 inh MLPCN: 103.0; V-ATPase pH: 2.6; Dynein transport: -0.193; KCC2 secondary: 0.0117*; KCC2 bumet counter: 0.128*; KCC2 sec2: 0.0977*; HEK293 Tl flux: 0.105*; KCC2 retest ouab: 0.0976*; HEK counter2: 0.103*

Results for O=C1OC(Nc2ccc(F)c([N+](=O)[O-])c2)c2ccccc21 (stereo not given) ?
Cl transport mod: -0.375; pCIP destab: -3.2; ABCB6 inh MLPCN: 100.0; V-ATPase pH: -1.2; Dynein transport: 0.465

How did Cc1cccc(N2C(=O)CC(Sc3ncn[nH]3)C2=O)c1 (stereo not given) do in these assays?
Cl transport mod: 0.0114; pCIP destab: 11.0; ABCB6 inh MLPCN: 97.0; V-ATPase pH: 4.9; Dynein transport: -0.98

What do the screens show for `S=C(NCCc1ccccc1)N/N=C/c1cccc(Cl)c1Cl`?
Cl transport mod: 4.44*; pCIP destab: 13.4; ABCB6 inh MLPCN: 100.0; V-ATPase pH: 1.0; Dynein transport: -0.698; KCC2 secondary: 0.00612; KCC2 bumet counter: 0.0126*; KCC2 sec2: 0.0387*; HEK293 Tl flux: 0.0107*; KCC2 retest ouab: 0.0298*; HEK counter2: 0.0109

Results for CC(C)COc1nc2ccccc2nc1C(C#N)C(=O)NC1CCCCC1 (stereo not given) ?
pCIP destab: -3.5; ABCB6 inh MLPCN: 100.0; V-ATPase pH: -1.7; Dynein transport: -0.532; KCC2 secondary: 0.00929; KCC2 bumet counter: 0.00584; KCC2 sec2: 0.0304; HEK293 Tl flux: 0.00734; KCC2 retest ouab: 0.0183; HEK counter2: 0.0117

What do the screens show for `CC1=CC(=O)c2ccccc2C1=O`?
Cl transport mod: 0.148; pCIP destab: -6.2; ABCB6 inh MLPCN: 103.0; V-ATPase pH: 4.6; Dynein transport: -1.92

Results for CC(=O)Nc1nc2cc3c(cc2s1)OCCO3 ?
pCIP destab: 1.2; ABCB6 inh MLPCN: 100.0; V-ATPase pH: 6.3

Results for CC(=O)NCCOC(=O)Nc1cccnc1 ?
Cl transport mod: 7.18*; pCIP destab: -0.2; ABCB6 inh MLPCN: 102.0; V-ATPase pH: -0.9; Dynein transport: -0.483; KCC2 secondary: 0.00592; KCC2 bumet counter: 0.00501; KCC2 sec2: inconclusive; HEK293 Tl flux: inconclusive; KCC2 retest ouab: 0.0185; HEK counter2: 0.0103

What do the screens show for `COc1ccc(OC)c(/C=N/n2c(C)nc3ccccc3c2=O)c1`?
ABCB6 inh MLPCN: 96.0; V-ATPase pH: -0.2

Results for Cc1ccc(C(=O)CN2C(=O)C(=O)N(Cc3ccccc3)C2=O)cc1 ?
Cl transport mod: -0.239; pCIP destab: -1.7; ABCB6 inh MLPCN: 97.0; V-ATPase pH: -3.9; Dynein transport: 0.332

What do the screens show for `CC(=O)Nc1ccc(NC(=O)C2Cc3c(-c4cccc(NC(C)=O)c4)ccnc3O2)cc1` (stereo not given)?
ABCB6 inh MLPCN: 97.0

Results for c1ccc(-c2csc(Cc3nnc4n3CCCCC4)n2)cc1 ?
Cl transport mod: -1.8; pCIP destab: -2.5; ABCB6 inh MLPCN: 97.0; V-ATPase pH: -1.0; Dynein transport: 2.48; KCC2 secondary: 0.00614; KCC2 bumet counter: 0.00558; KCC2 sec2: 0.0274; HEK293 Tl flux: 0.00651; KCC2 retest ouab: 0.014*; HEK counter2: 0.00958

How did O=C1[C@H](Cc2ccccc2)NCC=CC[C@@H](c2ccc(Cl)cc2)N1Cc1ccccc1 do in these assays?
ABCB6 inh MLPCN: 98.0; V-ATPase pH: -1.4

How did CCn1ncc(Cl)c1C(=O)NC(=S)Nc1c(C)cc(C)cc1[N+](=O)[O-] do in these assays?
Cl transport mod: 85.2*; pCIP destab: -1.8; ABCB6 inh MLPCN: 93.0; V-ATPase pH: -1.4; Dynein transport: 0.0935; KCC2 secondary: 0.0328*; KCC2 bumet counter: 0.155*; KCC2 sec2: 0.0439*; HEK293 Tl flux: 0.0757*; KCC2 retest ouab: 0.0721*; HEK counter2: 0.0261*

What do the screens show for `COc1ccc(NC(=O)c2ccc(F)c(F)c2)c2ccccc12`?
pCIP destab: -12.3; ABCB6 inh MLPCN: 94.0; V-ATPase pH: 0.6

Results for CCOc1ccc(N2C(=O)C3Sc4[nH]c(=O)sc4C(/C=C/c4ccccc4)C3C2=O)cc1 (stereo not given) ?
Cl transport mod: -5.55*; pCIP destab: -6.4; ABCB6 inh MLPCN: 116.0; V-ATPase pH: -0.2; Dynein transport: 0.546; KCC2 secondary: 0.00674; KCC2 bumet counter: inconclusive; KCC2 sec2: 0.0188*; HEK293 Tl flux: 0.00833; KCC2 retest ouab: 0.0146*; HEK counter2: 0.0113

How did CC(C)C[C@@H](CN(N=O)[C@@H](Cc1ccccc1)CN(C)N=O)N(CCc1ccccc1)N=O do in these assays?
Cl transport mod: -0.415; pCIP destab: -9.2; ABCB6 inh MLPCN: 89.0; V-ATPase pH: -0.2; Dynein transport: -0.492
